Assay results: ChEMBL document CHEMBL1156681, “Synthesis, anti-bacterial, anti-asthmatic and anti-diabetic activities of novel N-substituted-2-(4-phenylethynyl-phenyl)-1H-benzimidazoles and N-substituted 2[4-(4,4-dimethyl-thiochroman-6-yl-ethynyl)-phenyl)-1H-benzimidazoles” (2008)
Values after ≈ are worked out from the molar mass of the structure shown. Active and inactive are the calls of the source. No cut-off for these calls is given here.

What was measured:
[1] = tested on: Salmonella typhimurium; test: Antibacterial activity against Salmonella Typhimurium at 1 ug/ml after 48 hrs by tube dilution method; format: functional, organism-based; settings: Salmonella enterica subsp. enterica serovar Typhimurium
How it was run: (§1)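 Compounds dissolved in DMSO and tested by tube dilution at […]. Tubes were incubated at 37 °C for 48 h. Growth was scored against the DMSO control as poor, medium or confluent (no inhibition). MIC was taken from the dilution series. Cephalexin served as the reference antibacterial and DMSO as the solvent control.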

[2] = biological target: Dipeptidyl peptidase 4 (Homo sapiens) (UniProt P27487); test: Inhibition of human recombinant DPP4 at 0.3 uM after 30 mins relative to control
Dipeptidyl peptidase 4 (Homo sapiens), sequence (P27487 whole entry, looked up): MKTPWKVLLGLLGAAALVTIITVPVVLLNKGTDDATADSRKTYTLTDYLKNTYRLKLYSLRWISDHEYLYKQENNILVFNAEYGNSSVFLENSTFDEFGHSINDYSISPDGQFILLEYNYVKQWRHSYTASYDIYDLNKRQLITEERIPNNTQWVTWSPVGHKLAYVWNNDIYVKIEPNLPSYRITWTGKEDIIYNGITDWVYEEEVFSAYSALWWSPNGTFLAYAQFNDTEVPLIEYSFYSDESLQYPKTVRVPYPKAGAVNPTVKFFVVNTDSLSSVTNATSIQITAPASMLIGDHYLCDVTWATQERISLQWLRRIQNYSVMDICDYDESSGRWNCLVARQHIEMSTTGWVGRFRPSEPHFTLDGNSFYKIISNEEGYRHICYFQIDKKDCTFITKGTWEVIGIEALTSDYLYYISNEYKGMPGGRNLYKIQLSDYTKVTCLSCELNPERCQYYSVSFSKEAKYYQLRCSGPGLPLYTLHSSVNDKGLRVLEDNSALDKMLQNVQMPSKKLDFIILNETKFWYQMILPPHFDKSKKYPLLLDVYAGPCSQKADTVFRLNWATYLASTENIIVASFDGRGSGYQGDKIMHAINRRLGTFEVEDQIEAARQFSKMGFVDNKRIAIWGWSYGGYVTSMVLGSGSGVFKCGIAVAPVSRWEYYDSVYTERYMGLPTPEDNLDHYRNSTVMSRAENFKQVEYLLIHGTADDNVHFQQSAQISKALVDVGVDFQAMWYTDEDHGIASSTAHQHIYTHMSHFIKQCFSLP
How it was run: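 Recombinant human DPP-IV (10 ng) was run in 25 mM Tris pH 7.4, 140 mM NaCl, 10 mM KCl and 1% BSA with Gly-Pro-AMC substrate. Compounds in DMSO were added, and AMC release was followed kinetically at 30 °C for 30 min (ex 380 / em 460 nm). Percent inhibition was calculated against the solvent-only control.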

[3] = tested on: Staphylococcus aureus; test: Antibacterial activity against Staphylococcus aureus after 48 hrs by tube dilution method; format: functional; how it was run: as §1
[4] = tested on: Salmonella typhimurium; test: Antibacterial activity against Salmonella Typhimurium at 0.1 ug/ml after 48 hrs by tube dilution method; format: functional, organism-based; settings: Salmonella enterica subsp. enterica serovar Typhimurium; how it was run: as §1
[5] = biological target: Phosphodiesterase 4 (Homo sapiens) (UniProt P27815+Q08499+Q07343+Q08493); test: Inhibition of human PDE4 at 1 uM after 20 mins; format: protein assay
[6] = tested on: Salmonella typhimurium; test: Antibacterial activity against Salmonella Typhimurium after 48 hrs by tube dilution method; format: functional, Salmonella enterica subsp. enterica serovar Typhimurium; settings: Salmonella enterica; how it was run: as §1
[7] = tested on: Staphylococcus aureus; test: Antibacterial activity against Staphylococcus aureus at 500 ug/ml after 48 hrs by tube dilution method; format: functional, organism-based; how it was run: as §1
[8] = tested on: Staphylococcus aureus; test: Antibacterial activity against Staphylococcus aureus at 0.1 ug/ml after 48 hrs by tube dilution method; format: functional, organism-based; how it was run: as §1
[9] = tested on: Salmonella typhimurium; test: Antibacterial activity against Salmonella Typhimurium at 500 ug/ml after 48 hrs by tube dilution method; format: functional, organism-based; settings: Salmonella enterica subsp. enterica serovar Typhimurium; how it was run: as §1
[10] = tested on: Staphylococcus aureus; test: Antibacterial activity against Staphylococcus aureus at 1 ug/ml after 48 hrs by tube dilution method; format: functional, organism-based; how it was run: as §1
[11] = biological target: T1, Tyrosine-protein phosphatase non-receptor type 1 (Homo sapiens) (UniProt P18031); test: Inhibition of human recombinant PTP1B at 30 uM after 30 mins relative to control
T1 sequence (whole entry): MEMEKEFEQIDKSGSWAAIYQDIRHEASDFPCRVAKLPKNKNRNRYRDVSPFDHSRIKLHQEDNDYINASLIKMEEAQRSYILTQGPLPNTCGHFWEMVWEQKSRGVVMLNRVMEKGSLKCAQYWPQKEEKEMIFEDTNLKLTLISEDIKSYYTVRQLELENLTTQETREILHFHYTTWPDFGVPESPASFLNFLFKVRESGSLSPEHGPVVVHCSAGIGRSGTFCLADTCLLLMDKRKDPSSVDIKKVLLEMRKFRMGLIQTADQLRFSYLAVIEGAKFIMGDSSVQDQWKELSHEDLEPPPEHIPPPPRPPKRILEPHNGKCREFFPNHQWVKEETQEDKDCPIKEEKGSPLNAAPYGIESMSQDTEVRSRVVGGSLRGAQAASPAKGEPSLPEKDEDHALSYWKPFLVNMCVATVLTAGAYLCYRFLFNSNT
How it was run: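 In-house human recombinant PTP-1B (~35 ng) was assayed with p-nitrophenyl phosphate in 25 mM Hepes, 3 mM DTT and 1 mM EDTA, pH 7.4, with DMSO at ≤1%. Absorbance at 405 nm was monitored continuously at 30 °C for 30 min, then NaOH was added and 405 nm read again. Activity was expressed as % of control, and % inhibition as 100 minus activity.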

[12] = tested on: Salmonella typhimurium; test: Antibacterial activity against Salmonella Typhimurium at 200 ug/ml after 48 hrs by tube dilution method; format: functional, organism-based; settings: Salmonella enterica subsp. enterica serovar Typhimurium; how it was run: as §1
[13] = tested on: Staphylococcus aureus; test: Antibacterial activity against Staphylococcus aureus at 200 ug/ml after 48 hrs by tube dilution method; format: functional, organism-based; how it was run: as §1
[14] = tested on: Staphylococcus aureus; test: Antibacterial activity against Staphylococcus aureus at 10 ug/ml after 48 hrs by tube dilution method; format: functional, organism-based; how it was run: as §1
[15] = tested on: Salmonella typhimurium; test: Antibacterial activity against Salmonella Typhimurium at 10 ug/ml after 48 hrs by tube dilution method; format: functional, organism-based; settings: Salmonella enterica subsp. enterica serovar Typhimurium; how it was run: as §1
[16] = tested on: Staphylococcus aureus; test: Antibacterial activity against Staphylococcus aureus at 100 ug/ml after 48 hrs by tube dilution method; format: functional, organism-based; how it was run: as §1

Compound | Activity [1] | inhibition [2] | MIC [3] | Activity [4] | inhibition [5] | MIC [6] | Activity [7] | Activity [8] | Activity [9] | Activity [10] | inhibition [11] | Activity [12] | Activity [13] | Activity [14] | Activity [15] | Activity [16]
CCCCOC(=O)n1c(-c2ccc(C#Cc3ccc4c(c3)C(C)(C)CCS4)cc2)nc2ccccc21 | inactive | 0% | 500 µg/mL (≈ 1010 µM) | inactive | 21% | 500 µg/mL (≈ 1010 µM) | Active | inactive | Active | inactive | 1.94% |  |  |  |  | 
CCCCn1c(-c2ccc(C#Cc3ccc4c(c3)C(C)(C)CCS4)cc2)nc2ccccc21 | inactive | 5% | 200 µg/mL (≈ 444 µM) | inactive | 19.9% | 200 µg/mL (≈ 444 µM) | Active | inactive | Active |  | 0.15% | Active | Active |  |  | 
C(#Cc1ccc(-c2nc3ccccc3[nH]2)cc1)c1ccccc1 | inactive | 0% | 200 µg/mL (≈ 679 µM) | inactive | 3.4% | 200 µg/mL (≈ 679 µM) | Active | inactive | Active | inactive | 1.64% | Active | Active | inactive | inactive | 
CCCCn1c(-c2ccc(C#Cc3ccccc3)cc2)nc2ccccc21 | inactive | 3% | 500 µg/mL (≈ 1430 µM) | inactive | 19.4% | 500 µg/mL (≈ 1430 µM) | Active | inactive | Active | inactive | 0% |  |  |  |  | 
Cc1ccc(S(=O)(=O)n2c(-c3ccc(C#Cc4ccccc4)cc3)nc3ccccc32)cc1 | inactive | 0% | 200 µg/mL (≈ 446 µM) | inactive | 22.6% | 200 µg/mL (≈ 446 µM) | Active | inactive | Active | inactive | 0% | Active | Active |  | inactive | 
COC(=O)n1c(-c2ccc(C#Cc3ccccc3)cc2)nc2ccccc21 | inactive | 0% | 500 µg/mL (≈ 1420 µM) | inactive | 18.2% | 500 µg/mL (≈ 1420 µM) | Active | inactive | Active | inactive | 29% |  |  |  | inactive | 
CCOC(=O)n1c(-c2ccc(C#Cc3ccccc3)cc2)nc2ccccc21 | inactive | 0% | 500 µg/mL (≈ 1360 µM) | inactive | 16.5% | 500 µg/mL (≈ 1360 µM) | Active | inactive | Active | inactive | 27.7% |  |  |  |  | 
COC(=O)n1c(-c2ccc(C#Cc3ccc4c(c3)C(C)(C)CCS4)cc2)nc2ccccc21 | inactive | 5% | 200 µg/mL (≈ 442 µM) | inactive | 17.9% | 200 µg/mL (≈ 442 µM) | Active | inactive | Active | inactive | 0.97% | Active | Active |  |  | 
CCCn1c(-c2ccc(C#Cc3ccc4c(c3)C(C)(C)CCS4)cc2)nc2ccccc21 | inactive | 0% | 500 µg/mL (≈ 1150 µM) | inactive | 17.3% | 500 µg/mL (≈ 1150 µM) | Active | inactive | Active | inactive | 7.38% |  |  | inactive | inactive | 
Cn1c(-c2ccc(C#Cc3ccccc3)cc2)nc2ccccc21 | inactive | 9% | 500 µg/mL (≈ 1620 µM) | inactive | 22.3% | 200 µg/mL (≈ 649 µM) | Active | inactive | Active | inactive | 8.42% | Active |  | inactive | inactive | 
O=S(=O)(n1c(-c2ccc(C#Cc3ccccc3)cc2)nc2ccccc21)C(F)(F)F | inactive | 0% | 500 µg/mL (≈ 1170 µM) | inactive | 16.9% | 500 µg/mL (≈ 1170 µM) | Active | inactive | Active | inactive | 0% |  |  | inactive | inactive | inactive
CC1(C)CCSc2ccc(C#Cc3ccc(-c4nc5ccccc5n4S(=O)(=O)C(F)(F)F)cc3)cc21 | inactive | 9% | 500 µg/mL (≈ 949 µM) | inactive | 22.6% | 200 µg/mL (≈ 380 µM) | Active | inactive | Active | inactive | 0.52% | Active |  | inactive | inactive | 
CC1(C)CCSc2ccc(C#Cc3ccc(-c4nc5ccccc5[nH]4)cc3)cc21 | inactive | 0% | 200 µg/mL (≈ 507 µM) | inactive | 0% | 200 µg/mL (≈ 507 µM) | Active | inactive | Active | inactive | 2.42% | Active | Active |  |  | 
CCCn1c(-c2ccc(C#Cc3ccccc3)cc2)nc2ccccc21 | inactive | 0% | 500 µg/mL (≈ 1490 µM) | inactive | 8.91% | 500 µg/mL (≈ 1490 µM) | Active | inactive | Active | inactive | 0% |  |  | inactive |  | 
CCOC(=O)n1c(-c2ccc(C#Cc3ccc4c(c3)C(C)(C)CCS4)cc2)nc2ccccc21 | inactive | 7% | 500 µg/mL (≈ 1070 µM) | inactive | 16.9% | 500 µg/mL (≈ 1070 µM) | Active | inactive | Active | inactive | 0% |  |  | inactive | inactive | 
CCn1c(-c2ccc(C#Cc3ccc4c(c3)C(C)(C)CCS4)cc2)nc2ccccc21 | inactive | 0% | 200 µg/mL (≈ 473 µM) | inactive | 15.8% | 200 µg/mL (≈ 473 µM) | Active | inactive | Active | inactive | 0% | Active | Active | inactive | inactive | 
Cn1c(-c2ccc(C#Cc3ccc4c(c3)C(C)(C)CCS4)cc2)nc2ccccc21 | inactive | 0% | 200 µg/mL (≈ 490 µM) | inactive | 18.2% | 200 µg/mL (≈ 490 µM) | Active | inactive | Active | inactive | 0% | Active | Active |  |  | 
